Reference: ChEMBL document CHEMBL4130411, “Arylthiazole antibiotics targeting intracellular methicillin-resistant Staphylococcus aureus (MRSA) that interfere with bacterial cell wall synthesis” (Eur J Med Chem, 2017)
Values after ≈ are worked out from the molar mass of the structure shown. Active and inactive are the calls of the source. The rule behind the calls is not given here.

Tests used:
[1] = system: Staphylococcus aureus; assay: Antibacterial activity against methicillin-resistant Staphylococcus aureus USA100 NRS382 after 20 hrs by broth microdilution assay; assay type: functional; conditions: USA100 NRS382, 20 h
[2] = system: Staphylococcus aureus; assay: Bactericidal activity against methicillin-resistant Staphylococcus aureus NRS123 (USA400) incubated for 20 hrs followed by replating on tryptic soy agar plates and further incubated for 18 hrs by broth microdilution assay; assay type: functional
[3] = system: Staphylococcus aureus; assay: Antibacterial activity against vancomycin-resistant Staphylococcus aureus isolate 10 after 20 hrs by broth microdilution assay; assay type: functional; conditions: isolate 10, 20 h
[4] = system: Staphylococcus aureus; assay: Antibacterial activity against methicillin-resistant Staphylococcus aureus USA200 NRS383 after 20 hrs by broth microdilution assay; assay type: functional; conditions: USA200 NRS383, 20 h
[5] = system: Staphylococcus aureus; assay: Bactericidal activity against vancomycin-resistant Staphylococcus aureus isolate 10 incubated for 20 hrs followed by replating on tryptic soy agar plates and further incubated for 18 hrs by broth microdilution assay; assay type: functional
Summary of the method: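 From MIC wells without visible growth, an aliquot was spotted onto Tryptic soy agar and incubated at 37 °C for at least 18 h; MBC = lowest concentration inhibiting 99.9% of bacterial growth.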

[6] = system: Staphylococcus aureus; assay: Bactericidal activity against methicillin-resistant Staphylococcus aureus USA200 NRS383 incubated for 20 hrs followed by replating on tryptic soy agar plates and further incubated for 18 hrs by broth microdilution assay; assay type: functional
[7] = system: Staphylococcus aureus; assay: Bactericidal activity against methicillin-resistant Staphylococcus aureus USA300 NRS384 incubated for 20 hrs followed by replating on tryptic soy agar plates and further incubated for 18 hrs by broth microdilution assay; assay type: functional
[8] = system: Staphylococcus aureus; assay: Antibacterial activity against methicillin-resistant Staphylococcus aureus USA300 NRS384 after 20 hrs by broth microdilution assay; assay type: functional; conditions: USA300 NRS384, 20 h
[9] = system: Staphylococcus aureus; assay: Bactericidal activity against methicillin-resistant Staphylococcus aureus USA100 NRS382 incubated for 20 hrs followed by replating on tryptic soy agar plates and further incubated for 18 hrs by broth microdilution assay; assay type: functional
[10] = system: Staphylococcus aureus; assay: Antibacterial activity against methicillin-resistant Staphylococcus aureus NRS123 (USA400) after 20 hrs by broth microdilution assay; assay type: functional
[11] = system: Staphylococcus aureus; assay: Antibacterial activity against Staphylococcus aureus RN4220 NRS107 after 20 hrs by broth microdilution assay; assay type: functional; conditions: RN4220 NRS107, 20 h
[12] = system: Staphylococcus aureus; assay: Bactericidal activity against Staphylococcus aureus RN4220 NRS107 incubated for 20 hrs followed by replating on tryptic soy agar plates and further incubated for 18 hrs by broth microdilution assay; assay type: functional
[13] = system: Bacillus subtilis; assay: Inhibition of cell wall biosynthesis in Bacillus subtilis assessed as induction of large bulges formation at 37.5 ug/ml incubated for 2 hrs by FM-4-64 staining based assay; assay type: functional, organism-based
Summary of the method: (§1)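 B. subtilis was grown in LB at 37 °C to OD600 ~0.2, then treated for 2 h with or without the osmotic stabiliser MSM. Cells were stained with FM 4-64 (1 µg/mL, membranes), DAPI (1 µg/mL, DNA) and SYTOX Green (1 µg/mL, lysis). Morphology was scored by deconvolution fluorescence microscopy against untreated cells.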

[14] = system: Bacillus subtilis; assay: Inhibition of cell wall biosynthesis in Bacillus subtilis assessed as induction of formation of misshapen cells at 37.5 ug/ml incubated for 2 hrs by FM-4-64 staining based assay; assay type: functional, organism-based; summary of the method: as §1
[15] = system: Staphylococcus aureus; assay: Antibacterial activity against vancomycin-resistant Staphylococcus aureus isolate 4 after 20 hrs by broth microdilution assay; assay type: functional; conditions: isolate 4, 20 h
[16] = system: Staphylococcus aureus; assay: Bactericidal activity against vancomycin-resistant Staphylococcus aureus isolate 4 incubated for 20 hrs followed by replating on tryptic soy agar plates and further incubated for 18 hrs by broth microdilution assay; assay type: functional
[17] = system: Staphylococcus aureus; assay: Bactericidal activity against methicillin-resistant Staphylococcus aureus NRS123 (USA400) assessed as time required for complete bacterial elimination after 24 hrs by time-kill assay; assay type: functional
[18] = system: Staphylococcus aureus; assay: Inhibition of cell wall synthesis in Staphylococcus aureus RN4220 NRS107 assessed as UDP-N-acetylmuramyl pentapeptide formation at 10 times MIC incubated for 30 mins by HPLC-MS analysis; assay type: functional, organism-based
[19] = system: Staphylococcus aureus; assay: Antibacterial activity against methicillin-resistant Staphylococcus aureus USA300 NRS384 infected in Caenorhabditis elegans AU37 assessed as reduction in bacterial burden at 20 ug/ml after 18 hrs by microscopic analysis; assay type: functional
[20] = system: Staphylococcus aureus; assay: Antibacterial activity against methicillin-resistant Staphylococcus aureus NRS123 (USA400) infected in mouse J774 cells assessed as reduction in bacterial colony forming units at 16 ug/ml after 24 hrs relative to control; assay type: functional
Summary of the method: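 J774 macrophages in DMEM + 10% FBS, 37 °C, 5% CO2, infected with USA400 at MOI ~100:1; after 1 h, gentamicin (50 µg/mL) wash; agent at 16 µg/mL in triplicate; at time point, gentamicin wash, lysis in 0.1% Triton X-100, serial dilution, TSA plating 18-22 h at 37 °C; % CFU/mL reduction versus untreated; t-test.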

| SMILES | MIC [1] [µg/mL] | MBC [2] [µg/mL] | MIC [3] [µg/mL] | MIC [4] [µg/mL] | MBC [5] [µg/mL] | MBC [6] [µg/mL] | MBC [7] [µg/mL] | MIC [8] [µg/mL] | MBC [9] [µg/mL] | MIC [10] [µg/mL] | MIC [11] [µg/mL] | MBC [12] [µg/mL] | inhibition [13] | inhibition [14] | MIC [15] [µg/mL] | MBC [16] [µg/mL] | Time [17] [h] | inhibition [18] | Activity [19] | Activity [20] |
| --- | --- | --- | --- | --- | --- | --- | --- | --- | --- | --- | --- | --- | --- | --- | --- | --- | --- | --- | --- | --- |
| Cc1nc(-c2ccc(-c3ccccc3)cc2)sc1-c1cnc(NN)s1 | 8 (≈ 21.9 µM) | > 64 | 16 (≈ 43.9 µM) | 8 (≈ 21.9 µM) | 16 (≈ 43.9 µM) | > 64 | 64 (≈ 176 µM) | 16 (≈ 43.9 µM) | > 64 | 16 (≈ 43.9 µM) | – | – | – | – | – | – | – | – | – | – |
| Cc1nc(-c2ccc(-c3ccccc3)cc2)sc1-c1cnc(-c2cccnc2)s1 | 8 (≈ 19.4 µM) | > 64 | 16 (≈ 38.9 µM) | 8 (≈ 19.4 µM) | 16 (≈ 38.9 µM) | > 64 | 64 (≈ 156 µM) | 16 (≈ 38.9 µM) | > 64 | 16 (≈ 38.9 µM) | – | – | – | – | – | – | – | – | – | – |
| CCCCc1ccc(-c2nc(C)c(-c3cnc(NN)s3)s2)cc1 | – | 16 (≈ 46.4 µM) | > 64 | – | > 64 | – | 16 (≈ 46.4 µM) | 16 (≈ 46.4 µM) | – | 16 (≈ 46.4 µM) | 16 (≈ 46.4 µM) | 32 (≈ 92.9 µM) | – | – | – | – | – | – | – | – |
| N[C@@H]1CONC1=O | – | – | – | – | – | – | – | – | – | – | – | – | Active | Active | – | – | – | – | – | – |
| Cc1nc(-c2ccc3ccccc3c2)sc1-c1cnc(NN)s1 | 8 (≈ 23.6 µM) | > 64 | 16 (≈ 47.3 µM) | 8 (≈ 23.6 µM) | 16 (≈ 47.3 µM) | > 64 | 64 (≈ 189 µM) | 16 (≈ 47.3 µM) | > 64 | 16 (≈ 47.3 µM) | – | – | – | – | – | – | – | – | – | – |
| CCCCc1ccc(-c2nc(C)c(-c3cnc(NC(=N)N)s3)s2)cc1 | – | 16 (≈ 43.1 µM) | 8 (≈ 21.5 µM) | – | 8 (≈ 21.5 µM) | – | 16 (≈ 43.1 µM) | 16 (≈ 43.1 µM) | – | 16 (≈ 43.1 µM) | 16 (≈ 43.1 µM) | 32 (≈ 86.1 µM) | – | – | 8 (≈ 21.5 µM) | 8 (≈ 21.5 µM) | – | – | – | – |
| Cc1nc(-c2ccc(-c3ccccc3)cc2)sc1-c1cnc(N)s1 | – | > 64 | > 64 | – | > 64 | – | > 64 | > 64 | – | > 64 | – | – | – | – | – | – | – | – | – | – |
| CN[C@H](CC(C)C)C(=O)N[C@H]1C(=O)N[C@@H](CC(N)=O)C(=O)N[C@H]2C(=O)N[C@H]3C(=O)N[C@H](C(=O)N[C@H](C(=O)O)c4cc(O)cc(O)c4-c4cc3ccc4O)[C@H](O)c3ccc(c(Cl)c3)Oc3cc2cc(c3O[C@@H]2O[C@H](CO)[C@@H](O)[C@H](O)[C@H]2O[C@H]2C[C@](C)(N)[C@H](O)[C@H](C)O2)Oc2ccc(cc2Cl)[C@H]1O [VANCOMYCIN] | – | – | ≥ 512 | – | > 512 | – | – | – | – | – | – | – | – | – | > 512 | – | 24 | Active | inactive | inactive |
